Legend:
Cholinesterase = Cholinesterase (Equus caballus, UniProt P81908); assay: Inhibition of horse serum BChE using butyrylthiocholine iodide as substrate pretreated for 10 mins followed by substrate addition measured after 20 mins by Ellman's method
In short: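 Horse serum BChE was preincubated 10 min with test sample (20, 40, 60, 80, 100 μM). Butyrylthiocholine chloride (0.2 mM) was then added with DTNB (0.5 mM) in phosphate buffer pH 8 and incubated 20 min at 37 °C. Run in triplicate; IC50 by simple linear regression.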

Acetylcholinesterase = Acetylcholinesterase (Electrophorus electricus, UniProt O42275); assay: Inhibition of electric eel AChE using acetylthiocholine iodide as substrate pretreated for 10 mins followed by substrate addition measured after 20 mins by Ellman's method
Chain of Acetylcholinesterase (O42275 whole entry): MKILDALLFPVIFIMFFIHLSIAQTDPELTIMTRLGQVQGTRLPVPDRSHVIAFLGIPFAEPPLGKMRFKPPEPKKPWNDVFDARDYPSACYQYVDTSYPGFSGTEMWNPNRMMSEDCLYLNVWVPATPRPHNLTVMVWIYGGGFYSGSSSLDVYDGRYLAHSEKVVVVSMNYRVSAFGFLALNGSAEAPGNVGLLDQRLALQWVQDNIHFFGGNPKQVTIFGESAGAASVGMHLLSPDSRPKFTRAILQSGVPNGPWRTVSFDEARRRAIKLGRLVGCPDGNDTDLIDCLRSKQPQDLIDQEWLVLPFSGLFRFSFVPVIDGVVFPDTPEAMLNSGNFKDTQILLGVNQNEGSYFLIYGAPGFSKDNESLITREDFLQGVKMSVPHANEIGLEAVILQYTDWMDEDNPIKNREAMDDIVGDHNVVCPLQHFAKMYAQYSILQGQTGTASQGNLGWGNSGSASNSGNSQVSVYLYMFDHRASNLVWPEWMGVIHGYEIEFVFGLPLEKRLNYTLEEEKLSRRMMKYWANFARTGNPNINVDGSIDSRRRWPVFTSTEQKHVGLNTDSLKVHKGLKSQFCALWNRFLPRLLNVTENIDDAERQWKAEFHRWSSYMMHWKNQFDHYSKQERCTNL

Chain of Cholinesterase (P81908 whole entry): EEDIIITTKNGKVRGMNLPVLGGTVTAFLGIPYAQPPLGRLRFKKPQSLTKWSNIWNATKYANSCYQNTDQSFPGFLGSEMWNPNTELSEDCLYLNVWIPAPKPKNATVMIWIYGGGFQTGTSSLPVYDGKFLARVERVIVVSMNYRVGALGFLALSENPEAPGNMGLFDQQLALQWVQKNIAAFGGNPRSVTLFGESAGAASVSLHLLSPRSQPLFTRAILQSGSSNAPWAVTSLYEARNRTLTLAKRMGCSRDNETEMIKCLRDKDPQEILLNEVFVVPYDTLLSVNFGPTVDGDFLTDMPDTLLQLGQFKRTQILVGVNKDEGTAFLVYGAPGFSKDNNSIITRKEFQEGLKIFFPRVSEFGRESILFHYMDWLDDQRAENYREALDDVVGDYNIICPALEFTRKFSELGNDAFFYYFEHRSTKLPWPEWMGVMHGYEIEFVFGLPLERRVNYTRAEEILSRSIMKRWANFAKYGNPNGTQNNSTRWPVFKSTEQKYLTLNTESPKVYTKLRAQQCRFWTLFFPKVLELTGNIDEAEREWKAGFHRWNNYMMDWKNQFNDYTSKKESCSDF

COc1ccc(-c2oc3ccccc3c(=O)c2O[C@@H]2O[C@H](COC(C)=O)[C@@H](OC(C)=O)[C@H](OC(C)=O)[C@H]2OC(C)=O)cc1
IC50 (Cholinesterase): 26 µM | IC50 (Acetylcholinesterase): 20.7 µM

CC(=O)OC[C@H]1O[C@@H](Oc2c(-c3ccc(CC(C)C)cc3)oc3ccccc3c2=O)[C@H](OC(C)=O)[C@@H](OC(C)=O)[C@@H]1OC(C)=O
IC50 (Cholinesterase): 5.42 µM | IC50 (Acetylcholinesterase): 2.05 µM

CC(=O)OC[C@H]1O[C@@H](Oc2c(-c3cccs3)oc3ccccc3c2=O)[C@H](OC(C)=O)[C@@H](OC(C)=O)[C@@H]1OC(C)=O
IC50 (Cholinesterase): 25.5 µM | IC50 (Acetylcholinesterase): 18.5 µM

CC(=O)OC[C@H]1O[C@@H](Oc2c(-c3ccc(Br)cc3)oc3cc(C)ccc3c2=O)[C@H](OC(C)=O)[C@@H](OC(C)=O)[C@@H]1OC(C)=O
IC50 (Cholinesterase): 30.6 µM | IC50 (Acetylcholinesterase): 22.4 µM

CC(=O)OC[C@H]1O[C@@H](Oc2c(-c3ccccc3C(=O)O)oc3ccccc3c2=O)[C@H](OC(C)=O)[C@@H](OC(C)=O)[C@@H]1OC(C)=O
IC50 (Cholinesterase): 48.4 µM | IC50 (Acetylcholinesterase): 34 µM

CC(=O)Nc1ccc(-c2oc3ccccc3c(=O)c2O[C@@H]2O[C@H](COC(C)=O)[C@@H](OC(C)=O)[C@H](OC(C)=O)[C@H]2OC(C)=O)cc1
IC50 (Cholinesterase): 39.7 µM | IC50 (Acetylcholinesterase): 38.7 µM

CC(=O)OC[C@H]1O[C@@H](Oc2c(-c3ccc(Br)cc3)oc3ccccc3c2=O)[C@H](OC(C)=O)[C@@H](OC(C)=O)[C@@H]1OC(C)=O
IC50 (Cholinesterase): 3.12 µM | IC50 (Acetylcholinesterase): 10.2 µM

CC(=O)OC[C@H]1O[C@@H](Oc2c(-c3ccccc3)oc3ccccc3c2=O)[C@H](OC(C)=O)[C@@H](OC(C)=O)[C@@H]1OC(C)=O
IC50 (Cholinesterase): 45.9 µM | IC50 (Acetylcholinesterase): 103 µM

CC(=O)OC[C@H]1O[C@@H](Oc2c(-c3cccc4ccccc34)oc3ccccc3c2=O)[C@H](OC(C)=O)[C@@H](OC(C)=O)[C@@H]1OC(C)=O
IC50 (Cholinesterase): 18.7 µM | IC50 (Acetylcholinesterase): 36.4 µM

CC(=O)OC[C@H]1O[C@@H](Oc2c(-c3ccc(F)cc3)oc3ccccc3c2=O)[C@H](OC(C)=O)[C@@H](OC(C)=O)[C@@H]1OC(C)=O
IC50 (Cholinesterase): 49.8 µM | IC50 (Acetylcholinesterase): 29.2 µM
